Laboratory results: ChEMBL document CHEMBL1138650, “Inactivation of human S-adenosylhomocysteine hydrolase by covalent labeling of cysteine 195 with thionucleoside derivatives” (Bioorg Med Chem Lett, 2004)

molecular target: T1, Adenosylhomocysteinase (Homo sapiens, UniProt P23526); assay: Binding affinity for human placental S-adenosyl-homocysteine hydrolase
Summary of the method: (§1)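 Recombinant human placental enzyme, purified to homogeneity, at 2 µM, preincubated at 37°C with inhibitor at various concentrations and times in 20 mM potassium phosphate pH 7.5, 1 mM EDTA. Ki and kinact come from a double reciprocal plot of pseudo-first-order inactivation rate versus 1/[I].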
Target sequence in this assay (P23526 whole entry): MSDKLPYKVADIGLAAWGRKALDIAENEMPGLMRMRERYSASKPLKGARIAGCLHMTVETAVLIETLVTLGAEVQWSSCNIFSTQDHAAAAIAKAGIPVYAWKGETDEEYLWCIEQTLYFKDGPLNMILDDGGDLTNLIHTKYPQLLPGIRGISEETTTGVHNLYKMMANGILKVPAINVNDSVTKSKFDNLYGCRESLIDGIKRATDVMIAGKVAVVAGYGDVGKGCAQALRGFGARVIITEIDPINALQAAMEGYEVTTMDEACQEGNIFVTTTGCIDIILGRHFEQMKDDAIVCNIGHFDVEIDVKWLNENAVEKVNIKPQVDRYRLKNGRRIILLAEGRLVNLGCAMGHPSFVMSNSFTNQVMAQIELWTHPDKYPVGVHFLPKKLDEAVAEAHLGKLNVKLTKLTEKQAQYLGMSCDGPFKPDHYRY

Ki | Compound
4 µM | Nc1ncnc2c1ncn2C1O[C@H](CS)[C@@H](O)[C@H]1O (stereo not given in full)
19 µM | CSSC[C@H]1OC(n2cnc3c(N)ncnc32)[C@H](O)[C@@H]1O (stereo not given in full)
96 µM | Nc1ncnc2c1ncn2C1O[C@@H](CSSC[C@H]2OC(n3cnc4c(N)ncnc43)[C@H](O)[C@@H]2O)[C@H](O)[C@@H]1O (stereo not given in full)

Compound | Ki
Nc1ncnc2c1ncn2C1O[C@H]([C@H]2CS2)[C@@H](O)[C@H]1O (stereo not given in full) | 50 µM
Nc1ncnc2c1ncn2C1OC([C@@H]2CS2)[C@@H](O)[C@H]1O (single isomer, unassigned) | 105 µM

molecular target: T1, Adenosylhomocysteinase; assay: Inactivation rate constant for human placental S-adenosyl-homocysteine hydrolase; summary of the method: as §1
Target sequence in this assay (P23526 2-432 limits assumed): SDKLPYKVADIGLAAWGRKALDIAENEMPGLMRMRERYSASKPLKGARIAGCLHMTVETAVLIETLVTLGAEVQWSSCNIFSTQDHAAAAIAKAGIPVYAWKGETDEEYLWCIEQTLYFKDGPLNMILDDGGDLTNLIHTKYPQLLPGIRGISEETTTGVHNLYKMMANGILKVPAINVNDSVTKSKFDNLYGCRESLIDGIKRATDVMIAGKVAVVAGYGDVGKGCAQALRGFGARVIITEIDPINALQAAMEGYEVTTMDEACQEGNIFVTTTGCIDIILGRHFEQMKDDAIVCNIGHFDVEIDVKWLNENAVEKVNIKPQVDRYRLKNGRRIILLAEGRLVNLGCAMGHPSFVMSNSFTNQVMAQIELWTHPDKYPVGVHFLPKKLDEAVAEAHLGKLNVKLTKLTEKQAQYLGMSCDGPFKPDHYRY

Kinact | Compound
0.04 min⁻¹ | Nc1ncnc2c1ncn2C1O[C@H](CS)[C@@H](O)[C@H]1O (stereo not given in full)
0.05 min⁻¹ | CSSC[C@H]1OC(n2cnc3c(N)ncnc32)[C@H](O)[C@@H]1O (stereo not given in full)
0.05 min⁻¹ | Nc1ncnc2c1ncn2C1O[C@@H](CSSC[C@H]2OC(n3cnc4c(N)ncnc43)[C@H](O)[C@@H]2O)[C@H](O)[C@@H]1O (stereo not given in full)

Compound | Kinact
Nc1ncnc2c1ncn2C1O[C@H]([C@H]2CS2)[C@@H](O)[C@H]1O (stereo not given in full) | 0.03 min⁻¹
Nc1ncnc2c1ncn2C1OC([C@@H]2CS2)[C@@H](O)[C@H]1O (single isomer, unassigned) | 0.1 min⁻¹
